SENP6 inh: SENP6 protease inhibitors, primary screen, biochemical, luminescence, uHTS; Recombinant SENP6 catalytic domain, aminoluciferin luminescence; AID 2599, 2010; 1.8% of 330,000 active; inhibition, % at 10 µM;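 active = inhibition above about 50% at the single tested dose, limit read from the data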
Target sequence (Q9GZR1 628-1112 limits assumed): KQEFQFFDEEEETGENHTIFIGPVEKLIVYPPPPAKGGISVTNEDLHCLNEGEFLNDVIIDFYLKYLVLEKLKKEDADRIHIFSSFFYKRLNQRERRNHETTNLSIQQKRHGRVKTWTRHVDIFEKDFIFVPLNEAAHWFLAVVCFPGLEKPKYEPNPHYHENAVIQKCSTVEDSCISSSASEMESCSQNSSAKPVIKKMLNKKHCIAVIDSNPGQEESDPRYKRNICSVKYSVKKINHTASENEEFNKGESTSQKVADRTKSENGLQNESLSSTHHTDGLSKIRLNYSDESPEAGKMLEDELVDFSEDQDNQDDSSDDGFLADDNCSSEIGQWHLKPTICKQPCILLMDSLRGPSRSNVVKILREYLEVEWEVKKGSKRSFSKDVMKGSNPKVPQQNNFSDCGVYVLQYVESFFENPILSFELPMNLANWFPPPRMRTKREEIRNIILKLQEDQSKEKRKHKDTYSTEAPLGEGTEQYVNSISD
SENP8 block-1: human SENP8 protease inhibitors, primary screen, biochemical, fluorescence, Nedd8 protein substrate, uHTS; Sentrin-specific protease 8 (Homo sapiens), Q96LD8; recombinant SENP8; inhibition, % at 20 µM; 0.64% of 360,000 active; AID 602440, 2012; in the data active = inhibition mostly above about 40%, no sharp cut-off; inactive = mostly below about 27%
SENP7 block: SENP7 protease inhibitors, primary screen, biochemical, luminescence, uHTS. inhibition, % at 5 µM. AID 434973, 2010. recombinant SENP7, Z-RLRGG-aminoluciferin luminescence, 40 min. Sentrin-specific protease 7 (Homo sapiens), Q9BQF6. 1.5% of 330,000 active;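 active = inhibition above about 50% at the single test dose, limit read from the data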
Platelet DG rel: inhibitors of platelet dense granule secretion, primary screen, cell-based, MLPCN, human platelets; 0.22% of 300,000 active; inhibition, %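 (compounds screened at 7.5 µM in platelet-rich plasma)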; AID 1663, 2009; human platelet-rich plasma, SFLLRN dense granule ATP release, luminescence;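 active = mean replicate score, as percent of positive control, at or above 50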
SENP8 block-2: SENP8 protease inhibitors, primary screen, biochemical, luminescence; purified SENP8, Z-RLRGG-aminoluciferin cleavage; inhibition, % at 10 µM; 1.2% of 330,000 active; in the data active = inhibition above about 50%
SENP1 inh: human SENP1 catalytic domain inhibitors, primary screen, biochemical, FRET, uHTS. Sentrin-specific protease 1 (Homo sapiens), Q9P0U3. recombinant SENP1 catalytic domain, CyPet-SUMO1-YPet FRET cleavage. inhibition, % at 10 µM. 0.21% of 360,000 active. AID 624204, 2012;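 active = inhibition at least 30% at 10 µM, raw YFP signal under a set limit, fluorescence ratio 0.5 to 1.5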
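Test system: recombinant human SENP1 catalytic domain, His6-tagged / Medium: pH 8 Tris buffer with EDTA, NaCl, BME, BSA, NP40, catalase / Also added: SUMO1 FRET substrate flanked by Cypet and Ypet, 25 nM / Times: 50 min reaction at room temperature / Signal: FRET, CFP and YFP emission / Control set: no-enzyme low control and enzyme-plus-DMSO high control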
SENP8 conf: SENP8 protease inhibitors, retest, confirmation, biochemical, luminescence, single concentration; shares compounds with SENP7 block; Recombinant SENP8, Z-RLRGG-aminoluciferin luminescence, 60 min; inhibition, % at 12.5 µM; 40% of 6,200 active;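 active = mean inhibition across replicates above about 50%, limit read from the data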
SENP6 confirm: SENP6 protease inhibitors, confirmation, biochemical, luminescence, single concentration; 58% of 6,200 active; shares compounds with SENP7 block; inhibition, % at 12.5 µM; recombinant SENP6, Z-RLRGG-aminoluciferin luminescence
SENP7 conf: SENP7 protease inhibitors, retest, confirmation, biochemical, luminescence, single concentration; shares compounds with SENP7 block; inhibition, % at 12.5 µM; 69% of 6,200 active; AID 488917, 2010; recombinant SENP7, Z-RLRGG-aminoluciferin luminescence, 40 min
Casp3 select: caspase-3 protease inhibitors, confirmation, selectivity assay for SENP inhibitor project, biochemical, single concentration; shares compounds with SENP7 block; purified caspase-3, Z-DEVD-aminoluciferin luminescence, 60 min; inhibition, % at 12.5 µM; 60% of 6,200 active;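 active = mean inhibition above about 50%, limit read from the data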
Luc interf: interferes with luciferase luminescence in SENP counter-screen | Pre-incubated SENP8/Z-RLRGG-aminoluciferin, luciferase luminescence interference | shares compounds with SENP7 block | inhibition, % at 12.5 µM | 39% of 6,200 active;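 active = mean inhibition above about 50% when retested at one dose, limit read from the data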
Numbers stand for hits; i = inactive; nt = not tested or not shown. Hits are enriched below; roughly 2.6% of the tested compounds scored in any of these assays.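 The calls were made as follows, unless noted: active = mean inhibition above about 50% in the one-dose retest (limit read from the data); inactive = the rest.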

SMILES | SENP6 inh | SENP8 block-1 | SENP7 block | Platelet DG rel | SENP8 block-2 | SENP1 inh | SENP8 conf | SENP6 confirm | SENP7 conf | Casp3 select | Luc interf
O=C(Nc1ccccn1)c1ccc(Br)s1 | 67 | i | 65 | i | i | i | 66 | 63 | 88 | 76 | 67
O=C(Nc1ccc2[nH]c(=S)sc2c1)c1ccccc1 | i | i | 52 | i | i | i | 66 | 67 | 88 | 83 | 74
C=CCNC(=O)c1ccc2c3n(nc2c1)-c1ccccc1CO3 | 80 | i | 75 | i | 77 | i | 76 | 75 | 94 | 90 | 82
O=S1(=O)CC/C(=N/Nc2ccc(C(F)(F)F)cn2)c2cc(F)ccc21 | i | i | i | i | i | i | nt | nt | nt | nt | nt
O=C1c2ccccc2C(Nc2ccc(Cl)cc2)N1CCN1CCOCC1 (stereo not given) | i | i | i | i | i | i | nt | nt | nt | nt | nt
CC(C)c1ccc(CNc2ncccn2)cc1 | i | i | i | i | i | i | nt | nt | nt | nt | nt
Cc1cccc(NC(=S)NNC(=O)c2csc3c2CCCC3)c1 | i | i | i | i | 61 | i | i | i | i | i | i
COc1ccc(-n2nc3cc(C)c(N)c(Br)c3n2)cc1 | 62.9 | i | i | i | i | i | i | i | 53.2 | i | i
CCNC(=O)COC(=O)c1ccc(-c2nc3ccccc3s2)s1 | 96 | i | 99 | i | 96 | i | 87 | 96 | 101 | 93 | i
N#CC1(NC(=O)COC(=O)c2ccccc2[N+](=O)[O-])CCCCC1 | i | i | i | i | i | i | nt | nt | nt | nt | nt
O=C(Nc1ccc(Cl)cn1)c1cc2ccccc2o1 | 73.6 | i | 79.4 | i | 59.3 | i | i | 63.7 | 81.7 | 70.3 | i
CCCC/C(O)=C1\C(=O)CC(C)(C)CC1=Nc1ccc(N)cc1 | i | i | i | i | i | i | nt | nt | nt | nt | nt
CC(=O)Oc1ccc2c(=O)c(-c3nc4ccccc4s3)coc2c1 | 98 | i | 99 | 61 | 94 | i | i | i | i | 72 | 51
OC(CNC1Cc2ccccc2C1)c1ccccc1 (stereo not given) | i | i | i | i | i | i | nt | nt | nt | nt | nt
CCOC(=O)[C@]12CCCC=C1N(Cc1ccc3c(c1)OCO3)C(=O)[C@H](CC(=O)NCCCCc1ccccc1)C2 | nt | i | nt | nt | nt | i | nt | nt | nt | nt | nt
CCCCCCCCn1c2c(c(=N)c3ccccc31)CCC2 | i | i | i | i | i | i | nt | nt | nt | nt | nt
Cc1ccc(CSc2nc3ncccc3[nH]2)cc1 | 81 | i | 67 | i | 64 | i | i | 77 | 95 | i | 81
Cc1ccc(NC(=S)Nc2cccc3ccccc23)cc1 | 80.7 | i | i | i | i | i | i | i | i | i | i
O=C(NC1CC1)C1=C[C@@H](c2ccc(Br)cc2)C[C@@H](OCc2ccc(CO)cc2)O1 | i | i | i | i | i | i | nt | nt | nt | nt | nt
Cc1ccc(OCc2nc(-c3ccccn3)no2)c(Br)c1 | 82 | i | 96 | i | 90 | i | i | 96 | 102 | 91 | 93

Source: PubChem BioAssay
